In brackets after ≈: the same amount, converted by molar mass.
Assays:
Renin [1] = molecular target: T1, Renin (Homo sapiens, UniProt P00797); assay: Inhibitory activity against purified human renal renin at pH 6.5; type: functional
T1 sequence (P00797 whole entry): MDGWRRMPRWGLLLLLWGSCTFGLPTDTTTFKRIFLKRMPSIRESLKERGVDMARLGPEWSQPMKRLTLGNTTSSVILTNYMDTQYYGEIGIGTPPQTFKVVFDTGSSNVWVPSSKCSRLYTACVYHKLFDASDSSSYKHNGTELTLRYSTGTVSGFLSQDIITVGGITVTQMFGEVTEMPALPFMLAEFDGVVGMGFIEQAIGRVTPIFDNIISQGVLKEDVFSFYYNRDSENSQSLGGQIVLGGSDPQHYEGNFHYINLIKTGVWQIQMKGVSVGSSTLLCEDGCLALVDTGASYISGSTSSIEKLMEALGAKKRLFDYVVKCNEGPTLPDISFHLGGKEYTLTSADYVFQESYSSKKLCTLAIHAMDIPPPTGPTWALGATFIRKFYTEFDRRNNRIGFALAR

[2] = Log P value at the pH of 7.4; type: physicochemical; settings: octanol/water, pH 7.4; read-out: LogD7.4
Method in brief: (§1)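 Octanol/water partition. Inhibitor (0.3–0.5 mg) was dissolved in 1.00 mL octanol, and 200 μL was added to 5.00 mL buffer: 0.1 M PIPES pH 6.5 or 0.1 M HEPES pH 7.4. Samples were shaken 2 h and centrifuged, and both phases were diluted and quantified by HPLC. P was calculated from peak areas × dilution factors.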

[3] = Solubility at 37 degree C and pH of 7.4; type: physicochemical; settings: pH 7.4; read-out: S
[4] = Log P value at the pH of 6.5; type: physicochemical; settings: octanol/water, pH 6.5; read-out: LogD6.5; method in brief: as §1
Renin [5] = molecular target: T1, Renin; assay: Inhibitory activity against human plasma renin at pH 7.4; type: functional, cell-free
[6] = molecular target: Renin (Macaca fascicularis); assay: Inhibitory activity against monkey plasma renin at pH 7.4
[7] = % change in blood pressure when administarted intravenously.; type: ADME; settings: iv
Method in brief: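 Anesthetized, salt-depleted cynomolgus monkeys, 0.1 mg/kg iv bolus (n = 5). Maximum % change in mean arterial pressure taken from the T = 0 baseline. […] Values are mean ± SE.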

Rattus norvegicus [8] = assay: metabolic profile radiolabeled [14C]-21 in rats when administered orally at the dose of 1.0 mg/kg; type: ADME, organism-based; parameters: dose 1 mg/kg, route oral; settings: in vivo, po
Method in brief: (§2)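 Rats were dosed orally or iv at 1 mg/kg with 14C-labelled drug. Urine and fecal samples were profiled by C-18 HPLC with a linear 15–50% aqueous acetonitrile gradient containing 0.1% TFA. Peaks were tentatively identified by retention time against reference standards, using 215 nm absorbance or radioactivity. Results are given as % of 14C dose, mean ± SE, n = 2.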

Rattus norvegicus [9] = assay: Excretion of radiolabeled [14C]-21 in rats when administered orally at the dose of 1.0 mg/kg; type: ADME, organism-based; parameters: dose 1 mg/kg, route oral; settings: in vivo, po
Method in brief: (§3)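 Rats got [14C]-labelled inhibitor (label at oxazolidinone carbonyl), 1 mg/kg orally or intravenously. Urine and feces were collected over 72 h. Feces were homogenized in 70% aqueous ethanol and aliquots burned in a sample oxidizer. Total radioactivity was counted by liquid scintillation with internal-standard quench correction and expressed as % of dose. Mean ± SE, n = 2.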

Rattus norvegicus [10] = assay: metabolic profile radiolabeled [14C]-21 in rats when administered intravenously at the dose of 1.0 mg/kg; type: ADME, organism-based; parameters: dose 1 mg/kg, route intravenous; settings: in vivo, iv; method in brief: as §2
[11] = Plasma level when given intraduodenally to anesthetized rats from portal sample at 10 min; type: ADME, organism-based; settings: rat, read-out: Plasma level
Method in brief: (§4)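 Anesthetized rats (n = 4) received unlabelled drug intraduodenally at 10 mg/kg. Portal and systemic blood were sampled at 10 and 30 min. Plasma drug levels were determined by a renin inhibition assay. Values are mean ± SE.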

Rattus norvegicus [12] = assay: Excretion of radiolabeled [14C]-21 in rats when administered intravenously at the dose of 1.0 mg/kg; type: ADME, organism-based; parameters: dose 1 mg/kg, route intravenous; settings: in vivo, iv; method in brief: as §3
[13] = Plasma level when given intraduodenally to anesthetized rats from portal sample at 30 min; type: ADME, organism-based; settings: rat, read-out: Plasma level; method in brief: as §4
[14] = Plasma level when given intraduodenally to anesthetized rats (systemic) at 10 min; type: ADME, organism-based; settings: rat, read-out: Plasma level; method in brief: as §4
[15] = Plasma level when given intraduodenally to anesthetized rats (systemic) at 30 min; type: ADME, organism-based; settings: rat, read-out: Plasma level; method in brief: as §4

Compound: CCN1C[C@@H]([C@H](O)[C@H](CC2CCCCC2)NC(=O)[C@H](Cc2cnc[nH]2)NC(=O)[C@@H](CC(=O)N2C[C@H](OCOC)[C@H](OCOC)C2)Cc2ccccc2)OC1=O
- IC50 (Renin [1]): 2.7 nM
- logD [2]: 2.31
- solubility [3]: 4.5 mM (≈ 3470 µg/mL)
- logD [4]: 2.08
- IC50 (Renin [5]): 11 nM

Compound: CCN1C[C@@H]([C@H](O)[C@H](CC2CCCCC2)NC(=O)[C@H](Cc2cnc[nH]2)NC(=O)[C@H](Cc2ccc(OC)cc2)NC(=O)N2CCOCC2)OC1=O
- IC50 (Renin [1]): 3.4 nM
- logD [2]: 2.11
- solubility [3]: 5.9 mM (≈ 4120 µg/mL)
- logD [4]: 1.91
- IC50 (Renin [5]): 9.6 nM

Compound: CCN1C[C@@H]([C@H](O)[C@H](CC2CCCCC2)NC(=O)[C@H](Cc2cnc[nH]2)NC(=O)[C@@H](CC(=O)N2C[C@H](OCOCCOC)[C@H](OCOCCOC)C2)Cc2ccccc2)OC1=O
- IC50 (Renin [1]): 1.6 nM
- logD [2]: 1.87
- solubility [3]: 8.7 mM (≈ 7470 µg/mL)
- logD [4]: 1.56
- IC50 (Renin [5]): 7.3 nM

Compound: CC(C)C(=O)N[C@@H](Cc1ccccc1)C(=O)N[C@@H](Cc1cnc[nH]1)C(=O)N[C@@H](CC1CCCCC1)[C@@H](O)[C@@H](O)CN=[N+]=[N-]
- solubility [3]: 0.045 mM (≈ 26.9 µg/mL)
- IC50 [6]: 0.29 nM
- Change [7]: 18%

Compound: CCN1C[C@@H]([C@H](O)[C@H](CC2CCCCC2)NC(=O)[C@H](Cc2cnc[nH]2)NC(=O)[C@@H](CC(=O)N2CCOCC2)Cc2ccccc2)OC1=O
- IC50 (Renin [1]): 0.99 nM
- logD [2]: 2.2
- logD [4]: 1.9
- IC50 (Renin [5]): 1.3 nM

Compound: CCN1C[C@@H]([C@H](O)[C@H](CC2CCCCC2)NC(=O)[C@H](Cc2c[nH]cn2)NC(=O)[C@H](Cc2ccc(OC)cc2)NC(=O)C(C)C)OC1=O
- IC50 (Renin [1]): 1.7 nM
- logD [2]: 2.85
- solubility [3]: 0.37 mM (≈ 242 µg/mL)
- logD [4]: 2.67
- IC50 (Renin [5]): 9.9 nM

Compound: CCN1C[C@@H]([C@H](O)[C@H](CC2CCCCC2)NC(=O)[C@H](Cc2cnc[nH]2)NC(=O)[C@@H](CC(=O)N(C)CCOC)Cc2ccccc2)OC1=O
- IC50 (Renin [1]): 0.59 nM
- logD [2]: 2.45
- solubility [3]: 3.4 mM (≈ 2270 µg/mL)
- logD [4]: 2.29
- IC50 (Renin [5]): 1.5 nM

Compound: CCN1C[C@@H]([C@H](O)[C@H](CC2CCCCC2)NC(=O)[C@H](Cc2cnc[nH]2)NC(=O)[C@H](Cc2ccc(OC)cc2)NC(=O)N2C[C@H](OCOC)[C@H](OCOC)C2)OC1=O
- IC50 (Renin [1]): 12 nM
- logD [2]: 2.06
- logD [4]: 1.94
- IC50 (Renin [5]): 59 nM

Compound: CCN1C[C@@H]([C@H](O)[C@H](CC2CCCCC2)NC(=O)[C@H](Cc2c[nH]cn2)NC(=O)[C@H](Cc2ccc(OC)cc2)NC(=O)N2C[C@@H](O)[C@@H](O)C2)OC1=O
- IC50 (Renin [1]): 6.9 nM
- logD [2]: 1.22
- logD [4]: 0.91
- IC50 (Renin [5]): 8.7 nM

Compound: CCN1C[C@@H]([C@H](O)[C@H](CC2CCCCC2)NC(=O)[C@H](Cc2cnc[nH]2)NC(=O)[C@H](Cc2ccc(OC)cc2)NC(=O)N(C)CC(O)CO)OC1=O (stereo partly drawn)
- IC50 (Renin [1]): 7.9 nM
- logD [2]: 1.42
- logD [4]: 1.2
- IC50 (Renin [5]): 46 nM

Compound: CCN1C[C@@H]([C@H](O)[C@H](CC2CCCCC2)NC(=O)[C@H](Cc2c[nH]cn2)NC(=O)[C@H](Cc2ccc(OC)cc2)NC(=O)N(C)CCOCOC)OC1=O
- IC50 (Renin [1]): 4.6 nM
- logD [2]: 2.3
- solubility [3]: 2.1 mM (≈ 1530 µg/mL)
- logD [4]: 2.08
- IC50 (Renin [5]): 27 nM

Compound: CCN1C[C@@H]([C@H](O)[C@H](CC2CCCCC2)NC(=O)[C@H](Cc2cnc[nH]2)NC(=O)[C@H](Cc2ccc(OC)cc2)NC(=O)N2C[C@H](OCOCCOC)[C@H](OCOCCOC)C2)OC1=O
- IC50 (Renin [1]): 8.5 nM
- logD [2]: 1.67
- logD [4]: 1.58
- IC50 (Renin [5]): 26 nM

Compound: CCN1C[C@@H]([C@H](O)[C@H](CC2CCCCC2)NC(=O)[C@H](Cc2cnc[nH]2)NC(=O)[C@@H](CC(=O)N(C)CCO)Cc2ccccc2)OC1=O
- IC50 (Renin [1]): 0.85 nM
- logD [2]: 1.94
- solubility [3]: 5.2 mM (≈ 3410 µg/mL)
- logD [4]: 1.74
- IC50 (Renin [5]): 2.5 nM

Compound: CCN1C[C@@H]([C@H](O)[C@H](CC2CCCCC2)NC(=O)[C@H](Cc2cnc[nH]2)NC(=O)[C@@H](CC(=O)N(C)CCOCOC)Cc2ccccc2)OC1=O
- IC50 (Renin [1]): 0.49 nM
- logD [2]: 2.49
- logD [4]: 2.28
- IC50 (Renin [5]): 1.1 nM

Compound: CCN1C[C@@H]([C@H](O)[C@H](CC2CCCCC2)NC(=O)[C@H](Cc2c[nH]cn2)NC(=O)[C@@H](CC(=O)N(C)CCOCOCCOC)Cc2ccccc2)OC1=O
- Dose (Rattus norvegicus [8]): 73%
- logD [2]: 2.21
- Dose (Rattus norvegicus [9]): 1.9%
- solubility [3]: 5.4 mM (≈ 4010 µg/mL)
- Dose (Rattus norvegicus [10]): 35%
- concentration at 10 min [11]: 360 ng/mL
- Dose (Rattus norvegicus [12]): 8.5%
- concentration at 0.5 h [13]: 420 ng/mL
- concentration at 10 min [14]: 1.6 ng/mL
- concentration at 0.5 h [15]: 2.5 ng/mL
- logD [4]: 1.89
- Change [7]: 43%

Compound: CCN1C[C@@H]([C@H](O)[C@H](CC2CCCCC2)NC(=O)[C@H](Cc2c[nH]cn2)NC(=O)[C@H](Cc2ccc(OC)cc2)NC(=O)N(C)CCOCOCCOC)OC1=O
- IC50 (Renin [1]): 1.7 nM
- logD [2]: 2.03
- logD [4]: 1.83
- IC50 (Renin [5]): 14 nM
